Assay results published in ChEMBL document CHEMBL4837264, “Rational Design, Optimization, and Biological Evaluation of Novel MEK4 Inhibitors against Pancreatic Adenocarcinoma” (ACS Med Chem Lett, 2021).
The source made the active and inactive calls.

Tests used:
Cytochrome P450 2D6 = Cytochrome P450 2D6 (Homo sapiens, UniProt P10635); experiment: Inhibition of CYP2D6 (unknown origin); type: ADME
[1] = target: Mitogen-activated protein kinase 9 (Homo sapiens) (UniProt P45984); experiment: Inhibition of wild type full length human JNK2 (M1 to Q382 residues) expressed in mammalian expression system at 10 uM measured by Kinomescan assay
How it was run: (§1)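 Kinome-wide binding scan on the scanEDGE DiscoverX platform, covering 97 kinases, each tested at a single compound concentration of 10 μM.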

[2] = target: T1, Dual specificity mitogen-activated protein kinase kinase 5 (Homo sapiens) (UniProt Q13163); experiment: Inhibition of human wild type partial length MEK5 (L98 to P448 residues) expressed in mammalian expression system at 10 uM measured by Kinomescan assay; how it was run: as §1
T1 sequence (whole entry): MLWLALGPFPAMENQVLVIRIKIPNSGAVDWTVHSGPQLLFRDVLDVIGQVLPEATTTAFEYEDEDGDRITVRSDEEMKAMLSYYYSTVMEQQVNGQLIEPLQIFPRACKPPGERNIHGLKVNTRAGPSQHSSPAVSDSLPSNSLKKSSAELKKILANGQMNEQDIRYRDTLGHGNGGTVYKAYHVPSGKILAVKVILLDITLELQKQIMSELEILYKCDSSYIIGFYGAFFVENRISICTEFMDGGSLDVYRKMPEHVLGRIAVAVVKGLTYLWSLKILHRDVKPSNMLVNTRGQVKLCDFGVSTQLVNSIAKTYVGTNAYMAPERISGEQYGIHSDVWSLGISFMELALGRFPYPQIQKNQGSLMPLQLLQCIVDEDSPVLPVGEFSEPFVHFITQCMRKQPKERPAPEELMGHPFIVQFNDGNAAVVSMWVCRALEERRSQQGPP

[3] = target: Dual specificity mitogen-activated protein kinase kinase 1 (Homo sapiens) (UniProt Q02750); experiment: Inhibition of human MEK1 in human HPAF-II cells assessed as decrease of p42/44 MAPK phosphorylation in presence of U0126 at 10 uM measured after 5 hrs by Westren blot assay; type: cell-based
How it was run: (§2)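 CD18 or MiaPaCa2 cells pretreated with U0126 (1 or 5 μM) for 1 h, then MEK4 inhibitor (10 μM) added for 5 h. Phospho- and total p42/44 MAPK detected by Western blot with HSP90 as loading control. Blots representative of at least three biological replicates.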

Cytochrome P450 1A2 = Cytochrome P450 1A2 (Homo sapiens, UniProt P05177); experiment: Inhibition of CYP1A2 (unknown origin); type: ADME
[4] = target: T2, Dual specificity mitogen-activated protein kinase kinase 7 (Homo sapiens) (UniProt O14733); experiment: Inhibition of human MEK7 in human HEK293T cells assessed as decrease of MEK7 expression in presence of anisomycin at 100 uM measured after 5 hrs by Western blot assay; type: cell-based
T2 sequence (whole entry): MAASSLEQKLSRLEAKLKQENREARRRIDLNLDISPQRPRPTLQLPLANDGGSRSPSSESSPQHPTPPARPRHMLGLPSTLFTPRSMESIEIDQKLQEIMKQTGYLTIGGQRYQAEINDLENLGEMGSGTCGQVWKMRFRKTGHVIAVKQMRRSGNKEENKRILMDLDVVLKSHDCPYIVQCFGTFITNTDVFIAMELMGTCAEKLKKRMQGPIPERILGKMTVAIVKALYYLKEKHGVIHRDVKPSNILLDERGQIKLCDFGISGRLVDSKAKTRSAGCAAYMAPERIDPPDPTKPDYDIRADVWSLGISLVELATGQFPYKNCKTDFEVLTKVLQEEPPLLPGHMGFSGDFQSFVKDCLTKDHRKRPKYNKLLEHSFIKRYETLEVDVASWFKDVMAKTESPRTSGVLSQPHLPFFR
How it was run: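 HEK293T cells pretreated with anisomycin (3 μg/mL) for 45 min, then exposed to inhibitor (100 μM) for 5 h. MEK7 levels were read by Western blot with HSP90 as loading control. Blots are representative of at least three biological replicates.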

[5] = target: Dual specificity mitogen-activated protein kinase kinase 1 (Homo sapiens) (UniProt Q02750); experiment: Inhibition of human MEK1 in human MIA PaCa-2 cells assessed as decrease of p42/44 MAPK phosphorylation in presence of U0126 at 10 uM measured after 5 hrs by Westren blot assay; type: cell-based; how it was run: as §2
[6] = target: T3, Dual specificity mitogen-activated protein kinase kinase 6 (Homo sapiens) (UniProt P52564); experiment: Inhibition of human wild type partial length MEK6 (K36 to D344 residues) expressed in bacterial expression system at 10 uM measured by Kinomescan assay; how it was run: as §1
T3 sequence (whole entry): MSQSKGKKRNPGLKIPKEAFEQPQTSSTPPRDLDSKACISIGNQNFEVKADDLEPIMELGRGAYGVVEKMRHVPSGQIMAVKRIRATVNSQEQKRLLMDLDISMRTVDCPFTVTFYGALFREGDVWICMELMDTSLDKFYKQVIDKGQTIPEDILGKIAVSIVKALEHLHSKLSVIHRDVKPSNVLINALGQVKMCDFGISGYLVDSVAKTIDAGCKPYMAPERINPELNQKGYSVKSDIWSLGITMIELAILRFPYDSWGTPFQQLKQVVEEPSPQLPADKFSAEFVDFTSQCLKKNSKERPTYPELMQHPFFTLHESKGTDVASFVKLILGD

MIA PaCa-2 [7] = experiment: Antiproliferative activity against human MIA PaCa-2 cells assessed as inhibition of cell proliferation in presence of […] at 10 uM measured after 72 hrs; type: functional, cell-based
How it was run: (§3)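 CD18 or MiaPaCa2 cells (~30,000) treated for 72 h with DMSO, U0126 (1 or 5 μM), MEK4 inhibitor (10 μM), or the combination. Cells trypsinized and counted, with counts normalized to DMSO; two-way ANOVA. Interaction expressed as CDI = AB/(A × B) from the normalized ratios, mean ± SEM of three biological replicates.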

[8] = target: Mitogen-activated protein kinase 3 (Homo sapiens) (UniProt P27361); experiment: Inhibition of wild type full length human ERK1 (M1 to P397 residues) expressed in bacterial expression system at 10 uM measured by Kinomescan assay; how it was run: as §1
[9] = target: Dual specificity mitogen-activated protein kinase kinase 2 (Homo sapiens) (UniProt P36507); experiment: Inhibition of human MEK2 in human HEK293T cells assessed as reversal of anisomycin-induced decrease of p42/44 MAPK phosphorylation at 100 uM measured after 5 hrs by Western blot assay; type: cell-based
How it was run: (§4)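 HEK293T cells pretreated with anisomycin (3 μg/mL) for 45 min, then given inhibitor (100 μM) for 5 h. Phospho- and total p42/44 MAPK and p38 MAPK, plus MEK7, detected by Western blot with HSP90 as loading control. Blots representative of at least three biological replicates.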

HPAF-II [10] = experiment: Antiproliferative activity against human HPAF-II cells assessed as inhibition of cell proliferation in presence of […] at 10 uM measured after 72 hrs; type: functional, cell-based; how it was run: as §3
[11] = target: T4, Dual specificity mitogen-activated protein kinase kinase 3 (Homo sapiens) (UniProt P46734); experiment: Inhibition of human wild type full length MEK3 (M1 to S318) expressed in mammalian expression system at 1 uM measured by Kinomescan assay
T4 sequence (whole entry): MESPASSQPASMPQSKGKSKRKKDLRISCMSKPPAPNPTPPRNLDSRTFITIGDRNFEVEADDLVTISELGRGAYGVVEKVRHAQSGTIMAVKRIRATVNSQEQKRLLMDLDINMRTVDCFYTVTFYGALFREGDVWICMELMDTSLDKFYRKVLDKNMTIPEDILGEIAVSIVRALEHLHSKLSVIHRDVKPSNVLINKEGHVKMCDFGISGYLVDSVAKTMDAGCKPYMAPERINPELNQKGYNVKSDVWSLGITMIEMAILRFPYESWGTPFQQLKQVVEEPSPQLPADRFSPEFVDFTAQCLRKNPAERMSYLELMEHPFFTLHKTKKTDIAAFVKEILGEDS

[12] = target: Serine/threonine-protein kinase B-raf (Homo sapiens) (UniProt P15056); experiment: Inhibition of wild type partial length human BRAF (S429 to E741) expressed in mammalian expression system at 10 uM measured by Kinomescan assay; how it was run: as §1
[13] = target: T4, Dual specificity mitogen-activated protein kinase kinase 3 (Homo sapiens); experiment: Inhibition of human MEK3 in human HEK293T cells assessed as inhibition of anisomycin-induced p38 MAPK phosphorylation at 100 uM measured after 5 hrs by Western blot assay; type: cell-based; how it was run: as §4
[14] = target: Dual specificity mitogen-activated protein kinase kinase 2 (Homo sapiens) (UniProt P36507); experiment: Inhibition of human MEK2 in human MIA PaCa-2 cells assessed as decrease of p42/44 MAPK phosphorylation in presence of U0126 at 10 uM measured after 5 hrs by Westren blot assay; type: cell-based; how it was run: as §2
[15] = target: T3, Dual specificity mitogen-activated protein kinase kinase 6 (Homo sapiens); experiment: Inhibition of human wild type partial length MEK6 (K36 to D344 residues) expressed in bacterial expression system at 1 uM measured by Kinomescan assay
Cytochrome P450 2C19 = Cytochrome P450 2C19 (Homo sapiens, UniProt P33261); experiment: Inhibition of CYP2C19 (unknown origin); type: ADME
[16] = target: Mitogen-activated protein kinase 8 (Homo sapiens) (UniProt P45983); experiment: Inhibition of wild type full length human JNK1 (M1 to Q384 residues) expressed in mammalian expression system at 10 uM measured by Kinomescan assay; how it was run: as §1
[17] = target: RAF proto-oncogene serine/threonine-protein kinase (Homo sapiens) (UniProt P04049); experiment: Inhibition of wild type partial length human RAF(I330 to T640 residues) expressed in bacterial expression system at 10 uM measured by Kinomescan assay; how it was run: as §1
[18] = Metabolic stability in human liver microsomes assessed as half life by microsome assay; type: ADME
Cytochrome P450 2C9 = Cytochrome P450 2C9 (Homo sapiens, UniProt P11712); experiment: Inhibition of CYP2C9 (unknown origin); type: ADME
HPAF-II [19] = experiment: Antiproliferative activity against human HPAF-II cells assessed as inhibition of cell proliferation measured after 72 hrs; type: functional, cell-based
How it was run: (§5)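 Cells (~30,000; HEK293T, or pancreatic CD18 and MiaPaCa2) exposed to DMSO or a range of inhibitor doses for 72 h, then trypsinized and counted. Counts normalized to the DMSO control. Mean ± SD; three biological replicates; one-way ANOVA.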

[20] = target: T3, Dual specificity mitogen-activated protein kinase kinase 6 (Homo sapiens); experiment: Inhibition of human MEK6 in human HEK293T cells assessed as inhibition of anisomycin-induced p38 MAPK phosphorylation at 100 uM measured after 5 hrs by Western blot assay; type: cell-based; how it was run: as §4
Cytochrome P450 3A4 = Cytochrome P450 3A4 (Homo sapiens, UniProt P08684); experiment: Inhibition of CYP3A4 (unknown origin); type: ADME
[21] = target: T2, Dual specificity mitogen-activated protein kinase kinase 7 (Homo sapiens); experiment: Inhibition of human wild type full length MEK7 (M1 to R417 residues) expressed in mammalian expression system at 10 uM measured by Kinomescan assay
[22] = target: Dual specificity mitogen-activated protein kinase kinase 2 (Homo sapiens) (UniProt P36507); experiment: Inhibition of human MEK2 in human HPAF-II cells assessed as decrease of p42/44 MAPK phosphorylation in presence of U0126 at 10 uM measured after 5 hrs by Westren blot assay; type: cell-based
[23] = target: Dual specificity mitogen-activated protein kinase kinase 1 (Homo sapiens) (UniProt Q02750); experiment: Inhibition of human MEK1 in human HEK293T cells assessed as reversal of anisomycin-induced decrease of p42/44 MAPK phosphorylation at 100 uM measured after 5 hrs by Western blot assay; type: cell-based; how it was run: as §4
MIA PaCa-2 [24] = experiment: Antiproliferative activity against human MIA PaCa-2 cells assessed as inhibition of cell proliferation measured after 72 hrs; type: functional, cell-based; how it was run: as §5
[25] = target: T4, Dual specificity mitogen-activated protein kinase kinase 3 (Homo sapiens); experiment: Inhibition of human wild type full length MEK3 (M1 to S318) expressed in mammalian expression system at 10 uM measured by Kinomescan assay; how it was run: as §1
[26] = target: T2, Dual specificity mitogen-activated protein kinase kinase 7 (Homo sapiens); experiment: Inhibition of human wild type full length MEK7 (M1 to R417 residues) expressed in mammalian expression system at 1 uM measured by Kinomescan assay
Cytochrome P450 3A5 = Cytochrome P450 3A5 (Homo sapiens, UniProt P20815); experiment: Inhibition of CYP3A5 (unknown origin); type: ADME
[27] = target: T1, Dual specificity mitogen-activated protein kinase kinase 5 (Homo sapiens); experiment: Inhibition of human wild type partial length MEK5 (L98 to P448 residues) expressed in mammalian expression system at 1 uM measured by Kinomescan assay
[28] = target: Mitogen-activated protein kinase 10 (Homo sapiens) (UniProt P53779); experiment: Inhibition of wild type partial length human JNK3 (V28 to Q422 residues) expressed in mammalian expression system at 10 uM measured by Kinomescan assay; how it was run: as §1
Sequence of Mitogen-activated protein kinase 10 (Homo sapiens) (P53779 whole entry, the tested form may be a part): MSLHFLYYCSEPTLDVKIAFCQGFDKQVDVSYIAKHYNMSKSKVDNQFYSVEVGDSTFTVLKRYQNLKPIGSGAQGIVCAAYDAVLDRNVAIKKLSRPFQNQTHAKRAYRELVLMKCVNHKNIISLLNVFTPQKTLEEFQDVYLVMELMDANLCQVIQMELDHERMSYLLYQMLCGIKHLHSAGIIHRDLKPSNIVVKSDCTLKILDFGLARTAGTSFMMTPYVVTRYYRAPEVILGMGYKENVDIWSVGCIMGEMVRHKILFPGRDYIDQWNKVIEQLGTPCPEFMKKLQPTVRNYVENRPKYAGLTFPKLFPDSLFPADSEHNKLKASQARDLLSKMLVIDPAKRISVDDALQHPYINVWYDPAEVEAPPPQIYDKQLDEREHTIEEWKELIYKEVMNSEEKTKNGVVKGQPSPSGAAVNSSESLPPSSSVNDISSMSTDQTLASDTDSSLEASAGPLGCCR

Sequence of Dual specificity mitogen-activated protein kinase kinase 1 (Homo sapiens) (Q02750 whole entry, the tested form may be a part): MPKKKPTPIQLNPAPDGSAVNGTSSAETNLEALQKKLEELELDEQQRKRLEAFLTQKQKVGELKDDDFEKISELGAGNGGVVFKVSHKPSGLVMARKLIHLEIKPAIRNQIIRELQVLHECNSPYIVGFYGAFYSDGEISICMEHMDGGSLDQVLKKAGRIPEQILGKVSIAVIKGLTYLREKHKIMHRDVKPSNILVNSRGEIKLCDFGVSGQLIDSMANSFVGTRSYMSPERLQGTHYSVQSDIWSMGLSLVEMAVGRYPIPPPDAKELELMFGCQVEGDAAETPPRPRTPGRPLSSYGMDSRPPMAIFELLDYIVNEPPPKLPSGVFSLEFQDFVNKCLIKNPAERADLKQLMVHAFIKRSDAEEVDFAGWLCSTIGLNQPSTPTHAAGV
Sequence of Dual specificity mitogen-activated protein kinase kinase 2 (Homo sapiens) (P36507 whole entry, the tested form may be a part): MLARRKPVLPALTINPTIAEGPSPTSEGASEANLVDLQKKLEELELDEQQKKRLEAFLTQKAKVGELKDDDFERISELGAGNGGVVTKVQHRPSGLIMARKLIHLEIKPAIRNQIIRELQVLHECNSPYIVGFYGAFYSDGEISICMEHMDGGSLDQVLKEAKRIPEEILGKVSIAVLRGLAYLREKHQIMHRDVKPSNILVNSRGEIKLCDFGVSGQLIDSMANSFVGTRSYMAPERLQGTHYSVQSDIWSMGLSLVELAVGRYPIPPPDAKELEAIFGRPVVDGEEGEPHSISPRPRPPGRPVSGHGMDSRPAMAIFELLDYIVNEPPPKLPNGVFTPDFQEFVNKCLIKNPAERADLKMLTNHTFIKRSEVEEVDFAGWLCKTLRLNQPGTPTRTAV
Sequence of Cytochrome P450 3A5 (P20815 whole entry, the tested form may be a part): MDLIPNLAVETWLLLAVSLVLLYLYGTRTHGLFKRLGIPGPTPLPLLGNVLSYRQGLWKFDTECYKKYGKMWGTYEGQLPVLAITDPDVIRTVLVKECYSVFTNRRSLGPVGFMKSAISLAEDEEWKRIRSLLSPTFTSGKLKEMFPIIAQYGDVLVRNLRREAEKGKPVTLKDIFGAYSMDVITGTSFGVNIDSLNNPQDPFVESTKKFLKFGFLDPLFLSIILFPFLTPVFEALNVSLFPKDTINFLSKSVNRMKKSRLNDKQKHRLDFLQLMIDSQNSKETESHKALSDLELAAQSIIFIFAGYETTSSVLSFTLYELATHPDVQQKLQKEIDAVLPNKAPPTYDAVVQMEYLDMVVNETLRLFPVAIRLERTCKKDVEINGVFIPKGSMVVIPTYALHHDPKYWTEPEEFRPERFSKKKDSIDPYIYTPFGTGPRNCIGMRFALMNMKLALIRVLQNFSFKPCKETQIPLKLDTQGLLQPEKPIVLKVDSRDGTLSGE
Sequence of Mitogen-activated protein kinase 9 (Homo sapiens) (P45984 whole entry, looked up, the tested form may be a part): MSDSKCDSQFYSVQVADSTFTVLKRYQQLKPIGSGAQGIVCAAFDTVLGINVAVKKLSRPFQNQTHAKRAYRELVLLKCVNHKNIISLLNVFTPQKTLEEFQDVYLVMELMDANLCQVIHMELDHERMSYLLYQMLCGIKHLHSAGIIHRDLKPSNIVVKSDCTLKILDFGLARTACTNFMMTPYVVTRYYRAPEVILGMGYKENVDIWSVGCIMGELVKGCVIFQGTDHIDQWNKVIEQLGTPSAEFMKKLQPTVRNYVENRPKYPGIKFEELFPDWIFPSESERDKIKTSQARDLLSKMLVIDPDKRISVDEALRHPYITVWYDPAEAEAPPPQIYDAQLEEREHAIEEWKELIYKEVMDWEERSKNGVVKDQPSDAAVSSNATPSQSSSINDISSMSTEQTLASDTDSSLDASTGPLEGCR
Sequence of Cytochrome P450 1A2 (P05177 whole entry): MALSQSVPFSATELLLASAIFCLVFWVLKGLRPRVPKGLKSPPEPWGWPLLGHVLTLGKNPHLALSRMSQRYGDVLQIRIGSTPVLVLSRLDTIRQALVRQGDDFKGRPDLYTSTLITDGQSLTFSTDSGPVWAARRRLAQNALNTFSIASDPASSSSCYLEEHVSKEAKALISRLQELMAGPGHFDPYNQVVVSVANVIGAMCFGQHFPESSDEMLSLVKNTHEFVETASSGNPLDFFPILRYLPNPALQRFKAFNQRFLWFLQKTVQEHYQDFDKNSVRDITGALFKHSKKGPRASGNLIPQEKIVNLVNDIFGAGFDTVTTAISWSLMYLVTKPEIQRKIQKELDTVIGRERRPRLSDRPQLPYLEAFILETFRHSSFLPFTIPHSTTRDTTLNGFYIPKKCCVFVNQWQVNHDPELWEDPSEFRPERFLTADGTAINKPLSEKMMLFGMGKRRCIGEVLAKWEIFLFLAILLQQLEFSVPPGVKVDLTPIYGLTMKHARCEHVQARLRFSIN
Sequence of Mitogen-activated protein kinase 3 (Homo sapiens) (P27361 whole entry, the tested form may be a part): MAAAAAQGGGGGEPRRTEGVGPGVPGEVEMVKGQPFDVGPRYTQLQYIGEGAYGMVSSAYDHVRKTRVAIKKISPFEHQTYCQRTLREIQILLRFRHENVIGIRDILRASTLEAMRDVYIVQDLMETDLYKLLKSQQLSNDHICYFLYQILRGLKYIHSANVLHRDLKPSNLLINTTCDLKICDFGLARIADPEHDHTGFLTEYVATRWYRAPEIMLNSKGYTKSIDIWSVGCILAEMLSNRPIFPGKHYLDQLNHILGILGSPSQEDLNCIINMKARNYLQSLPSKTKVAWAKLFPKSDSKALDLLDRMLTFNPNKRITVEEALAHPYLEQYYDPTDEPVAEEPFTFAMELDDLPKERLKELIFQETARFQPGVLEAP
Sequence of Serine/threonine-protein kinase B-raf (Homo sapiens) (P15056 whole entry): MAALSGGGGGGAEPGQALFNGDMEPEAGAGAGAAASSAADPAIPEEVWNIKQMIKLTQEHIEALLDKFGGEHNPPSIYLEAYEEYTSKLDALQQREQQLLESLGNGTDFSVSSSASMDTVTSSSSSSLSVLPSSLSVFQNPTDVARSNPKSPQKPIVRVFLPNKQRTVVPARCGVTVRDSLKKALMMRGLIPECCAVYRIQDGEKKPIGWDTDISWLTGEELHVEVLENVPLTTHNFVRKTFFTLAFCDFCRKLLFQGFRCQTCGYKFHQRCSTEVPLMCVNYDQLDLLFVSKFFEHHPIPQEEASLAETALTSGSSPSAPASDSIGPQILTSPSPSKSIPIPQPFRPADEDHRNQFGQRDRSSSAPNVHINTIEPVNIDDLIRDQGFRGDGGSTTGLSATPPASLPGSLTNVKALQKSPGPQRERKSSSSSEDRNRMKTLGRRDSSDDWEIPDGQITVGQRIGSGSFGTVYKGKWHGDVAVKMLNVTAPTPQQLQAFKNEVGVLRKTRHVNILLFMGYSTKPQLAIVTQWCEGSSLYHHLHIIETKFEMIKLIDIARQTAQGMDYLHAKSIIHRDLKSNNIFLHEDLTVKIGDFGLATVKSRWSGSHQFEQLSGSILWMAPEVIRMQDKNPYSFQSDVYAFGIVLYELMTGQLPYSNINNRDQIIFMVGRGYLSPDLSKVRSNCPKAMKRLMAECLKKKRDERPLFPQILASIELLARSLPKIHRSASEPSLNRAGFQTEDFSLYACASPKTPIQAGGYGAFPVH
Sequence of RAF proto-oncogene serine/threonine-protein kinase (Homo sapiens) (P04049 whole entry, the tested form may be a part): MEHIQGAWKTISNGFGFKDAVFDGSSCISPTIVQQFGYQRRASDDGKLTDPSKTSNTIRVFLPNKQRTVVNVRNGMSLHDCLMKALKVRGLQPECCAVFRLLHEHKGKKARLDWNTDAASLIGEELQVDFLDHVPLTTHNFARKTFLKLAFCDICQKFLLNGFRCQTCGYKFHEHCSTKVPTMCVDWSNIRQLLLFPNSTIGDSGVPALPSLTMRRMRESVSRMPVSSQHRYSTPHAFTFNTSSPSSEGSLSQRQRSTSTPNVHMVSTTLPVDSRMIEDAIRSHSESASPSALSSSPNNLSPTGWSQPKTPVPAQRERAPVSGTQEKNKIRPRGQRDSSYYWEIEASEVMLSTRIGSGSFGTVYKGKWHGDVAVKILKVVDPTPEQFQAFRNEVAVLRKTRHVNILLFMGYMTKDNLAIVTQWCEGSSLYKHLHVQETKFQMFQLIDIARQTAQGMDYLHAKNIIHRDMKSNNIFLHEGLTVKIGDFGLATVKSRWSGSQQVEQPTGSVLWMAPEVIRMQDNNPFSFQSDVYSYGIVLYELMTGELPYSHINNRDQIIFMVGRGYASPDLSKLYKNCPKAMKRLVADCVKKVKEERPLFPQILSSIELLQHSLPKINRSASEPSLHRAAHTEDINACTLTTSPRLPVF
Sequence of Cytochrome P450 2C9 (P11712 whole entry): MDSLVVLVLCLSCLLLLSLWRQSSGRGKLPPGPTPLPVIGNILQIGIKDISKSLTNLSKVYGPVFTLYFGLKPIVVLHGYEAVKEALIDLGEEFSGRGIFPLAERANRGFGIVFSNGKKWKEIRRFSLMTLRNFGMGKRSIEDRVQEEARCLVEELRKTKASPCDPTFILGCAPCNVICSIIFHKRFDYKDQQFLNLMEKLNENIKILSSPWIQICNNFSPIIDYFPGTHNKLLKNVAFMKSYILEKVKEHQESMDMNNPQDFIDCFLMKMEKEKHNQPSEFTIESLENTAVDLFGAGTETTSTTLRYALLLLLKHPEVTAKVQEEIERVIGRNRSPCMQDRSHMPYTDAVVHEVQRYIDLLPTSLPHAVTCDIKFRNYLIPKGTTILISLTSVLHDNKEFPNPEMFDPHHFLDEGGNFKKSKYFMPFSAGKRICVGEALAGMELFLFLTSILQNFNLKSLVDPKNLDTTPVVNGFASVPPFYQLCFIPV

NC(=O)c1ccc(NS(=O)(=O)c2cccc(-c3n[nH]c4cc(F)ccc34)c2)cc1
74%: inhibition [26]
86%: inhibition [11]
97%: inhibition [6]
99%: inhibition [2] | inhibition [21] | inhibition [25]
Active: inhibition (INH) (Cytochrome P450 2D6) | inhibition (INH) (Cytochrome P450 1A2) | inhibition (INH) (Cytochrome P450 2C19) | inhibition (INH) (Cytochrome P450 2C9)
48%: inhibition [15]
inactive: inhibition [4] | inhibition [8] | inhibition [12] | inhibition [13] | inhibition [17] | inhibition [20]
> 3.08 h: half-life [18]
active: inhibition [1] | inhibition [3] | inhibition [5] | Activity (MIA PaCa-2 [7]) | inhibition [9] | Activity (HPAF-II [10]) | inhibition [14] | inhibition [16] | Activity (HPAF-II [19]) | inhibition [22] | inhibition [23] | Activity (MIA PaCa-2 [24]) | inhibition [28]
Not Active: inhibition (INH) (Cytochrome P450 3A4) | inhibition (INH) (Cytochrome P450 3A5)
87%: inhibition [27]
